According to ChEMBL document CHEMBL1153861, “Synthesis, optimization and structure-activity relationships of 3,5-disubstituted isoxazolines as new anti-tuberculosis agents” (2009):
In brackets after ≈: the same amount, converted by molar mass. Activity calls are given as the source filed them. The rule behind the calls is not given here.

What was measured:
[1] = system: Mycobacterium tuberculosis; test: Antitubercular activity against Mycobacterium tuberculosis H37Rv; format: functional
Procedure, shortened: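 Broth microdilution against M. tuberculosis H37Rv; MIC read by visual inspection of growth.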

Staphylococcus aureus = test: Antimicrobial activity against Staphylococcus aureus; format: functional, organism-based
Streptococcus pneumoniae = test: Antimicrobial activity against Streptococcus pneumoniae; format: functional, organism-based
Escherichia coli = test: Antimicrobial activity against Escherichia coli; format: functional, organism-based

| Compound | MIC [1] [µg/mL] | Activity (Staphylococcus aureus) | Activity (Streptococcus pneumoniae) | Activity (Escherichia coli) |
| --- | --- | --- | --- | --- |
| NC(=O)C1=NOC(c2ccc(N3CCN(Cc4ccccc4)CC3)cc2)C1 (stereo not drawn) | 200 (≈ 549 µM) | inactive | inactive | inactive |
| [N-]=[N+]=NCC1=NOC(c2ccc(N3CCOCC3)cc2)C1 (stereo not drawn) | 200 (≈ 696 µM) | inactive | inactive | inactive |
| NNC(=O)C1=NOC(c2ccc(N3CCN(Cc4ccccc4)CC3)cc2)C1 (stereo not drawn) | 50 (≈ 132 µM) | inactive | inactive | inactive |
| Cc1nnc(C2=NOC(c3ccc(N4CCN(Cc5ccccc5)CC4)cc3)C2)o1 (stereo not drawn) | 200 (≈ 496 µM) | inactive | inactive | inactive |
| CCOC(=O)C1=NOC(c2ccc(N3CCOCC3)cc2)C1 (stereo not drawn) | > 200 | inactive | inactive | inactive |
| NCC1=NOC(c2ccc(N3CCOCC3)cc2)C1 (stereo not drawn) | > 200 | inactive | inactive | inactive |
| O=C(O)C1=NOC(c2ccc(N3CCN(Cc4ccccc4)CC3)cc2)C1 (stereo not drawn) [listing 1 of 2 here] | > 200 | – | – | – |
| CCOC(=O)C1=NOC(c2ccc(N3CCCCC3)cc2)C1 (stereo not drawn) | 6.25 (≈ 20.7 µM) | inactive | inactive | inactive |
| CCOC(=O)C1=NOC(c2ccc(N3CCN(C(=O)NC(C)C)CC3)cc2)C1 (stereo not drawn) | 12.5 (≈ 32.2 µM) | inactive | inactive | inactive |
| CC(=O)NCC1=NOC(c2ccc(N3CCN(Cc4ccccc4)CC3)cc2)C1 (stereo not drawn) | > 200 | inactive | inactive | inactive |
| CC(=O)NCC1=NOC(c2ccc(N3CCOCC3)cc2)C1 (stereo not drawn) | > 200 | inactive | inactive | inactive |
| CCOC(=O)C1=NOC(c2ccc(N3CCN(C(=O)OCC)CC3)cc2)C1 (stereo not drawn) | 1.56 (≈ 4.16 µM) | inactive | inactive | inactive |
| CCCCOC(=O)N1CCN(c2ccc(C3CC(C(=O)OCC)=NO3)cc2)CC1 (stereo not drawn) | 0.8 (≈ 1.98 µM) | inactive | inactive | inactive |
| CCOC(=O)C1=NOC(c2ccc(N3CCN(C(=O)OCC(C)C)CC3)cc2)C1 (stereo not drawn) | 0.8 (≈ 1.98 µM) | inactive | inactive | inactive |
| O=C([O-])C1=NOC(c2ccc(N3CCN(Cc4ccccc4)CC3)cc2)C1.[Li+] (stereo not drawn) | 100 | – | – | – |
| O=C(O)C1=NOC(c2ccc(N3CCN(Cc4ccccc4)CC3)cc2)C1 (stereo not drawn) [listing 2 of 2 here] | – | inactive | inactive | inactive |
| [N-]=[N+]=NCC1=NOC(c2ccc(N3CCN(Cc4ccccc4)CC3)cc2)C1 (stereo not drawn) | 50 (≈ 133 µM) | inactive | inactive | inactive |
| O=C(O)C1=NOC(c2ccc(N3CCN(C(=O)NCCc4ccccc4)CC3)cc2)C1 (stereo not drawn) | > 200 | inactive | inactive | inactive |
| CCOC(=O)C1=NOC(c2ccc(N3CCN(Cc4ccc([N+](=O)[O-])cc4)CC3)cc2)C1 (stereo not drawn) | 0.8 (≈ 1.82 µM) | inactive | inactive | inactive |
| CCOC(=O)C1=NOC(c2ccc(-c3ncon3)cc2)C1 (stereo not drawn) | 50 (≈ 174 µM) | inactive | inactive | inactive |
| COC(=O)C1=NOC(c2ccc(N3CCN(Cc4ccccc4)CC3)cc2)C1 (stereo not drawn) | 1.56 (≈ 4.11 µM) | inactive | inactive | inactive |
| CCOC(=O)C1=NOC(c2ccc(N3CCN(Cc4ccccc4)CC3)cc2)C1 (stereo not drawn) | 1.56 (≈ 3.96 µM) | inactive | inactive | inactive |
| NCC1=NOC(c2ccc(N3CCN(Cc4ccccc4)CC3)cc2)C1 (stereo not drawn) | 200 (≈ 571 µM) | inactive | inactive | inactive |

| Compound | MIC [1] [µg/mL] | Activity (Staphylococcus aureus) | Activity (Streptococcus pneumoniae) | Activity (Escherichia coli) |
| --- | --- | --- | --- | --- |
| CCOC(=O)C1=NOC(c2ccc(N3CCNCC3)cc2)C1 (stereo not drawn) | 50 (≈ 165 µM) | inactive | inactive | inactive |
| OCC1=NOC(c2ccc(N3CCN(Cc4ccccc4)CC3)cc2)C1 (stereo not drawn) | 200 (≈ 569 µM) | inactive | inactive | inactive |
| CC(C)COC(=O)N1CCN(c2ccc(C3CC(C(=O)O)=NO3)cc2)CC1 (stereo not drawn) | > 200 | inactive | inactive | inactive |
| CCOC(=O)C1=NOC(c2ccc(-c3ccco3)cc2)C1 (stereo not drawn) | 3.25 (≈ 11.4 µM) | inactive | inactive | inactive |
| CCOC(=O)C1=NOC(c2ccc(N3CCN(C(=O)OC(C)(C)C)CC3)cc2)C1 (stereo not drawn) | 0.8 (≈ 1.98 µM) | inactive | inactive | inactive |
| CCOC(=O)C1=NOC(c2ccc(N3CCN(C(=O)Nc4ccccc4)CC3)cc2)C1 (stereo not drawn) | 6.25 (≈ 14.8 µM) | inactive | inactive | inactive |
| CCCNC(=O)N1CCN(c2ccc(C3CC(C(=O)OCC)=NO3)cc2)CC1 (stereo not drawn) | 25 (≈ 64.4 µM) | inactive | inactive | inactive |
| CCOC(=O)C1=NOC(c2ccc(-c3ccccc3)cc2)C1 (stereo not drawn) | 100 (≈ 339 µM) | inactive | inactive | inactive |
| CCCCCCNC(=O)N1CCN(c2ccc(C3CC(C(=O)O)=NO3)cc2)CC1 (stereo not drawn) | > 200 | inactive | inactive | inactive |
| CCCNC(=O)C1=NOC(c2ccc(N3CCN(Cc4ccccc4)CC3)cc2)C1 (stereo not drawn) | 200 (≈ 492 µM) | inactive | inactive | inactive |
| C=CCOC(=O)N1CCN(c2ccc(C3CC(C(=O)OCC)=NO3)cc2)CC1 (stereo not drawn) | 0.8 (≈ 2.06 µM) | inactive | inactive | inactive |
| CCOC(=O)C1=NOC(c2ccc(N3CCN(C(=O)OC)CC3)cc2)C1 (stereo not drawn) | 1.56 (≈ 4.32 µM) | inactive | inactive | inactive |
| CCOC(=O)C1=NOC(c2ccc(-c3ccc(C=O)cc3)cc2)C1 (stereo not drawn) | 6.25 (≈ 19.3 µM) | inactive | inactive | inactive |
| CCOC(=O)C1=NOC(c2ccc(-c3ccc(OC)c(F)c3)cc2)C1 (stereo not drawn) | 3.12 (≈ 9.1 µM) | inactive | inactive | inactive |
| C=CCN1CCN(c2ccc(C3CC(C(=O)OCC)=NO3)cc2)CC1 (stereo not drawn) | 6.25 (≈ 18.2 µM) | inactive | inactive | inactive |
| CCOC(=O)C1=NOC(c2ccc(N3CCN(CC4CC4)CC3)cc2)C1 (stereo not drawn) | 12.5 (≈ 35 µM) | inactive | inactive | inactive |
| CCOC(=O)C1=NOC(c2ccc(-c3noc(-c4ccccc4)n3)cc2)C1 (stereo not drawn) | 3.12 (≈ 8.6 µM) | inactive | inactive | inactive |
| CCOC(=O)C1=NOC(c2ccc(N3CCN(C(=O)NCCc4ccccc4)CC3)cc2)C1 (stereo not drawn) | 0.8 (≈ 1.78 µM) | inactive | inactive | inactive |
| CCCCCCNC(=O)N1CCN(c2ccc(C3CC(C(=O)OCC)=NO3)cc2)CC1 (stereo not drawn) | 0.4 (≈ 0.929 µM) | inactive | inactive | inactive |
| OCC1=NOC(c2ccc(N3CCOCC3)cc2)C1 (stereo not drawn) | > 200 | inactive | inactive | inactive |
| CCCCOC(=O)N1CCN(c2ccc(C3CC(C(=O)O)=NO3)cc2)CC1 (stereo not drawn) | > 200 | inactive | inactive | inactive |
| CCOC(=O)C1=NOC(c2ccc(N3CCC(Oc4ccc(OC(F)(F)F)cc4)CC3)cc2)C1 (stereo not drawn) | 25 (≈ 52.3 µM) | inactive | inactive | inactive |
